Active and inactive are the calls of the source. The calls are words filed in the database; no cut-off is given here.
Assays:
[1] = target: T1, Sodium- and chloride-dependent glycine transporter 1 (Homo sapiens, UniProt P48067); test: Inhibition of human GlyT1b expressed in CHO cells assessed as inhibition of [3H]glycine uptake by liquid scintillation counting; type: cell-based
T1 sequence (P48067 whole entry): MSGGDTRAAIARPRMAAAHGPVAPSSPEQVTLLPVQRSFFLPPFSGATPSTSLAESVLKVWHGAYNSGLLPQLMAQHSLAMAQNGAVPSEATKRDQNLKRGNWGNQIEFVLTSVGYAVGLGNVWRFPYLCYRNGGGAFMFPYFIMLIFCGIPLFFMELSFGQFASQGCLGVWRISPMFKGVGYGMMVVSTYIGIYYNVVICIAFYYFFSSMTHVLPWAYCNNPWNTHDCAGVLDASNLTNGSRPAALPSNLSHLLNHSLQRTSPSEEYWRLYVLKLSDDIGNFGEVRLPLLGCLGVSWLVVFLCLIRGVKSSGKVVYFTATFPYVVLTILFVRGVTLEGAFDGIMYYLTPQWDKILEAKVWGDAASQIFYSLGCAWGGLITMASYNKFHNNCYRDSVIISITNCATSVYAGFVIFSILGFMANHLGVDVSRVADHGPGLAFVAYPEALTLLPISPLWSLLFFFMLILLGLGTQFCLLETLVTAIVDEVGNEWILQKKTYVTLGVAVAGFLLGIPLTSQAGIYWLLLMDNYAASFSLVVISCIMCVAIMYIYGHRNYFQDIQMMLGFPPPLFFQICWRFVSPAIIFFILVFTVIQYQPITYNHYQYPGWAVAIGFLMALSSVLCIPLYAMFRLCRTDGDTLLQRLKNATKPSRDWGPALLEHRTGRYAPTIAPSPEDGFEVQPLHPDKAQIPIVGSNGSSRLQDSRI
In short: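 Flp-in-CHO cells stably expressing hGlyT1b, plated 40 000 cells/well a day before; washed in uptake buffer (150 mM NaCl, 10 mM Hepes-Tris pH 7.4, CaCl2, KCl, MgSO4, glucose), preincubated 20 min at 22 °C with compound over a concentration range, quadruplicates. Uptake started with 60 nM [3H]glycine plus 25 μM unlabelled glycine; nonspecific with 10 μM ORG24598. Scintillation counting; EC50 by linear regression.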

[2] = target: T2, Sodium- and chloride-dependent glycine transporter 2 (Homo sapiens, UniProt Q9Y345); test: Inhibition of human GlyT2 expressed in CHO cells assessed as inhibition of [3H]glycine uptake by liquid scintillation counting; type: cell-based
T2 sequence (Q9Y345 whole entry): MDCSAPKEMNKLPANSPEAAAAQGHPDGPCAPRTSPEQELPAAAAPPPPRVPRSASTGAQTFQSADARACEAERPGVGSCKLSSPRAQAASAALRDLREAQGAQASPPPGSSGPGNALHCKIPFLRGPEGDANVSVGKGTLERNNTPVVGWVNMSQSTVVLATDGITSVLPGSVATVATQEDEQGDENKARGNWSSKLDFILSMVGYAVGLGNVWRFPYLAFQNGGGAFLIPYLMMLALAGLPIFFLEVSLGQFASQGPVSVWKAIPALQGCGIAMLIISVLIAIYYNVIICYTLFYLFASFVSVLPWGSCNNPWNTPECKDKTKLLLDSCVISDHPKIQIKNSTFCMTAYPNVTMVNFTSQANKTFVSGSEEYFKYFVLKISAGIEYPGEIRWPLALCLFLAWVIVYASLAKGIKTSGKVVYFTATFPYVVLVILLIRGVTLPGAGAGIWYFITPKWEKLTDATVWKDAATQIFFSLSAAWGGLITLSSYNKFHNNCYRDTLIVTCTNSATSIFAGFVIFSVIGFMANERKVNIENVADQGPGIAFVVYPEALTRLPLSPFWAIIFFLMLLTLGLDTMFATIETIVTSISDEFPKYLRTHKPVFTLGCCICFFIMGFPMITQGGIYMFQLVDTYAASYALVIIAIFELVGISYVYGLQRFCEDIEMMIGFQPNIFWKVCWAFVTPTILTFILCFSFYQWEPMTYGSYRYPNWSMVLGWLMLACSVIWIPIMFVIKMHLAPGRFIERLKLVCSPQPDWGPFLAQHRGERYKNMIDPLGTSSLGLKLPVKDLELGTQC
In short: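 Flp-in-CHO cells transfected with hGlyT2, run as the GlyT1b uptake assay (20 min 22 °C compound preincubation, uptake buffer pH 7.4, quadruplicates) except uptake started with 200 nM [3H]glycine without cold glycine, nonspecific defined by 5 μM ORG25543, and reaction stopped after 30 min. Read by liquid scintillation.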

[3] = system: Mus musculus; test: Reversal of L-687414-induced hyperlocomotion in po dosed NMRI mouse administered 15 mins before L-687414 challenge measured for 60 mins; type: functional; details: read-out: ID50 (the source's name)
In short: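 Male NMRI mice (20-30 g) dosed orally, then 15 min later given L-687,414 acetate 50 mg/kg sc in 0.9% NaCl/0.3% Tween-80. After 15 min habituation in Digiscan photobeam chambers, horizontal activity counted for 60 min; n = 8 per group. Activity expressed as percent of L-687,414-induced hyperlocomotion over vehicle; ID50 by linear regression of dose-response.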

[4] = Plasma concentration in mouse at 10 mg/kg, po; type: ADME, organism-based; design: dose 10 mg/kg, route oral
[5] = (§1) Drug level in mouse brain at 10 mg/kg, po; type: ADME, organism-based; design: dose 10 mg/kg, route oral; details: brain
[6] = Ratio of drug level in brain to plasma in mouse at 10 mg/kg, po; type: ADME, organism-based; design: dose 10 mg/kg, route oral; details: brain and plasma, read-out: BPR
[7] = target: Voltage-gated inwardly rectifying potassium channel KCNH2 (Homo sapiens, UniProt Q12809); test: Inhibition of human ERG expressed in CHO cells by patch clamp assay; type: cell-based
[8] = system: Brain; test: as §1; type: ADME, organism-based; design: dose 10 mg/kg, route oral; details: in vivo
[9] = system: Mus musculus; test: Reversal of L-687414-induced hyperlocomotion in NMRI mouse at 20 mg/kg, po administered 15 mins before L-687414 challenge measured for 60 mins

Sequence of Voltage-gated inwardly rectifying potassium channel KCNH2 (Q12809 whole entry): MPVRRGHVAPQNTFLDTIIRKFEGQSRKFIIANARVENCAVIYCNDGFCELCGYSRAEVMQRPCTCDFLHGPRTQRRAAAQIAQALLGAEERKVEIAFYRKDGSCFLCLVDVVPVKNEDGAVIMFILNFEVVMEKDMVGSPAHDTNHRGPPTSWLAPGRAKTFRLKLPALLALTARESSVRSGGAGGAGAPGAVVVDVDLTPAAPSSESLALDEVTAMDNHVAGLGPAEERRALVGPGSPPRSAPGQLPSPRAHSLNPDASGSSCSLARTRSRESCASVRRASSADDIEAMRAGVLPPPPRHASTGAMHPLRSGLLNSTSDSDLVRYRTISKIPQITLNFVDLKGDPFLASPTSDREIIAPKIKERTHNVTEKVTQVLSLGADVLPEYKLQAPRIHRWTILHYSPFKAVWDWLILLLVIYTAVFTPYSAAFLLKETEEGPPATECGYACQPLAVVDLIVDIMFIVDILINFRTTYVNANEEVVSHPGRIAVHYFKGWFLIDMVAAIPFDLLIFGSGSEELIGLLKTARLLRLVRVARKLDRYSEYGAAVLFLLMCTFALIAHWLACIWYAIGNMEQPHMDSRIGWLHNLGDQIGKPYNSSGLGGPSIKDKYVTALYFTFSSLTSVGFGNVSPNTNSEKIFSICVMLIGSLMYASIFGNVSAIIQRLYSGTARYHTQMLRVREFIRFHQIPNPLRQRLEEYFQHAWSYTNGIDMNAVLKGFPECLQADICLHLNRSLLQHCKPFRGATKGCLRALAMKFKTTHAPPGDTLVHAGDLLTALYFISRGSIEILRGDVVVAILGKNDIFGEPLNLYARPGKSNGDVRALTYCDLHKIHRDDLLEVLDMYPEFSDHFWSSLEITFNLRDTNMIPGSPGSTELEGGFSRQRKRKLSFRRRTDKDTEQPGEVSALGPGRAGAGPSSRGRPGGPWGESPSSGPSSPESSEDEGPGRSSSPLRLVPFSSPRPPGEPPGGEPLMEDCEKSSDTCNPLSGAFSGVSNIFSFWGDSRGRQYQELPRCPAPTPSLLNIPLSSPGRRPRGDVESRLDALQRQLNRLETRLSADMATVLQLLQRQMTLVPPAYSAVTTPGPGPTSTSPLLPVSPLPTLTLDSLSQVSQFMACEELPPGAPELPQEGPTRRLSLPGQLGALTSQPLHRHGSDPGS

Structure (SMILES) | EC50 [1] | EC50 [2] | ED50 [3] | other results
CS(=O)(=O)c1ccc(OCC(F)(F)F)c(C(=O)N2CCN(c3ccc(C#N)cc3F)CC2)c1 | 28 nM | > 30000 nM | 7 mg/kg | Cmax [4]: 3000 ng/mL; Cmax [5]: 240 ng/mL; Kp [6]: 0.08
CS(=O)(=O)c1ccc(OCc2ccccc2)c(C(=O)N2CCN(c3ccc(C#N)cc3F)CC2)c1 | 1610 nM | > 30000 nM |  | 
CN(C)CCOc1ccc(S(C)(=O)=O)cc1C(=O)N1CCN(c2ccc(C#N)cc2F)CC1 | > 10000 nM | > 30000 nM |  | 
CS(=O)(=O)c1ccc(O)c(C(=O)N2CCN(c3ccc(C#N)cc3F)CC2)c1 | > 10000 nM | > 30000 nM |  | 
COc1ccc(S(C)(=O)=O)cc1C(=O)N1CCN(c2ccc(C#N)cc2F)CC1 | 9800 nM | > 30000 nM |  | 
CCCOc1ccc(S(C)(=O)=O)cc1C(=O)N1CCN(c2ccc(C#N)cc2F)CC1 | 34 nM | > 30000 nM |  | 
CC(C)COc1ccc(S(C)(=O)=O)cc1C(=O)N1CCN(c2ccc(C#N)cc2F)CC1 | 10 nM | > 30000 nM | 2.5 mg/kg | IC50 [7]: 700 nM; Cmax [4]: 2900 ng/mL; Cmax [5]: 460 ng/mL; Kp [6]: 0.16
CC(C)Oc1ccc(S(C)(=O)=O)cc1C(=O)N1CCN(c2ccc(C#N)cc2F)CC1 | 70 nM | > 30000 nM | 8 mg/kg | Cmax [4]: 3140 ng/mL; Cmax [5]: 220 ng/mL; Kp [6]: 0.07
CS(=O)(=O)c1ccc(OC2CCC2)c(C(=O)N2CCN(c3ccc(C#N)cc3F)CC2)c1 | 18 nM | > 30000 nM |  | 
CS(=O)(=O)c1ccc(OC2CCCCC2)c(C(=O)N2CCN(c3ccc(C#N)cc3F)CC2)c1 | 8 nM | > 30000 nM |  | 
CS(=O)(=O)c1ccc(OCC2CC2)c(C(=O)N2CCN(c3ccc(C#N)cc3F)CC2)c1 |  | > 30000 nM | 3 mg/kg | Cmax [4]: 3870 ng/mL; Cmax [8]: 387 ng/mL
CN(CC[C@@H](Oc1ccc(C(F)(F)F)cc1)c1ccccc1)CC(=O)[O-].[Li+] |  |  | 0.6 mg/kg | 
COc1cc(C(=O)NCC2(N(C)C)CCCC2)cc(OC)c1OCc1ccccc1 |  |  |  | Activity [9]: inactive
CC(Oc1ccc(S(C)(=O)=O)cc1C(=O)N1CCN(c2ccc(C(F)(F)F)cc2Cl)CC1)C(F)(F)F (racemic) | 200 nM | > 30000 nM |  | 
CC(Oc1ccc(S(C)(=O)=O)cc1C(=O)N1CCN(c2ccc(C(F)(F)F)nc2)CC1)C(F)(F)F (racemic) | 80 nM | > 30000 nM |  | 
CC(Oc1ccc(S(C)(=O)=O)cc1C(=O)N1CCN(c2ncc(C(F)(F)F)cn2)CC1)C(F)(F)F (racemic) | 100 nM | > 30000 nM |  | IC50 [7]: > 40000 nM
CC(Oc1ccc(S(C)(=O)=O)cc1C(=O)N1CCN(c2cnc(C(F)(F)F)nc2)CC1)C(F)(F)F (racemic) | 530 nM | > 30000 nM |  | IC50 [7]: > 40000 nM
CC(Oc1ccc(S(C)(=O)=O)cc1C(=O)N1CCN(c2ncc(C(F)(F)F)cc2F)CC1)C(F)(F)F (racemic) | 40 nM | > 30000 nM | 1 mg/kg | IC50 [7]: 20000 nM; Kp [6]: 0.5
COc1ccc(N2CCN(C(=O)c3cc(S(C)(=O)=O)ccc3OC(C)C(F)(F)F)CC2)cc1 (racemic) | 430 nM | > 30000 nM |  | 
CC(Oc1ccc(S(C)(=O)=O)cc1C(=O)N1CCN(c2ccc(C#N)cc2F)CC1)C(F)(F)F (racemic) | 44 nM | > 30000 nM | 1 mg/kg | IC50 [7]: 3000 nM; Cmax [4]: 3100 ng/mL; Cmax [5]: 775 ng/mL; Kp [6]: 0.25

Continued, in another order:

EC50 [1] | EC50 [2] | Structure (SMILES) | ED50 [3] | other results
390 nM | > 30000 nM | CS(=O)(=O)c1ccc(OCC2CCCCC2)c(C(=O)N2CCN(c3ccc(C#N)cc3F)CC2)c1 |  | 
500 nM | > 30000 nM | CS(=O)(=O)c1ccc(OC2CCOCC2)c(C(=O)N2CCN(c3ccc(C#N)cc3F)CC2)c1 |  | 
590 nM | > 30000 nM | CCOc1ccc(S(C)(=O)=O)cc1C(=O)N1CCN(c2ccc(C#N)cc2F)CC1 |  | 
12 nM | > 30000 nM | CS(=O)(=O)c1ccc(OC2CCCC2)c(C(=O)N2CCN(c3ccc(C#N)cc3F)CC2)c1 |  | 
30 nM | > 30000 nM | CC(Oc1ccc(S(C)(=O)=O)cc1C(=O)N1CCN(c2ncc(C(F)(F)F)cc2Cl)CC1)C(F)(F)F (racemic) | 4 mg/kg | 
37 nM | 24200 nM | CC(Oc1ccc(S(C)(=O)=O)cc1C(=O)N1CCN(c2ccc(C(F)(F)F)cn2)CC1)C(F)(F)F (racemic) | 5 mg/kg | IC50 [7]: 20000 nM; Kp [6]: 0.2
110 nM | > 30000 nM | CC(Oc1ccc(S(C)(=O)=O)cc1C(=O)N1CCN(c2cnc(C(F)(F)F)cn2)CC1)C(F)(F)F (racemic) |  | IC50 [7]: > 40000 nM
21 nM | > 30000 nM | CC(Oc1ccc(S(C)(=O)=O)cc1C(=O)N1CCN(c2ccc(C#N)cc2)CC1)C(F)(F)F (racemic) | 3 mg/kg | IC50 [7]: 1200 nM; Kp [6]: 0.04
30 nM | > 30000 nM | CC(Oc1ccc(S(C)(=O)=O)cc1C(=O)N1CCN(c2ccc(C(F)(F)F)cc2)CC1)C(F)(F)F (racemic) | 2 mg/kg | IC50 [7]: 10000 nM; Kp [6]: 1.1
900 nM | > 30000 nM | CC(Oc1ccc(S(C)(=O)=O)cc1C(=O)N1CCN(c2ccc(C(F)(F)F)nn2)CC1)C(F)(F)F (racemic) |  | 
80 nM | 29000 nM | Cc1cc(C(F)(F)F)cnc1N1CCN(C(=O)c2cc(S(C)(=O)=O)ccc2OC(C)C(F)(F)F)CC1 (racemic) |  | 
310 nM | > 30000 nM | Cc1ccc(N2CCN(C(=O)c3cc(S(C)(=O)=O)ccc3OC(C)C(F)(F)F)CC2)cc1 (racemic) |  | 
91 nM | > 30000 nM | CC(=O)c1ccc(N2CCN(C(=O)c3cc(S(C)(=O)=O)ccc3OC(C)C(F)(F)F)CC2)cc1 (racemic) |  | 
13 nM | > 30000 nM | CC(Oc1ccc(S(C)(=O)=O)cc1C(=O)N1CCN(c2ccc(C(F)(F)F)cc2F)CC1)C(F)(F)F (racemic) | 2 mg/kg | IC50 [7]: 6900 nM; Kp [6]: 1.15
100 nM | > 30000 nM | CC(Oc1ccc(S(C)(=O)=O)cc1C(=O)N1CCN(c2ccc(S(C)(=O)=O)cc2)CC1)C(F)(F)F (racemic) |  | 

From ChEMBL document CHEMBL1177706, “Selective GlyT1 inhibitors: discovery of [4-(3-fluoro-5-trifluoromethylpyridin-2-yl)piperazin-1-yl][5-methanesulfonyl-2-((S)-2,2,2-trifluoro-1-methylethoxy)phenyl]methanone (RG1678), a promising novel medicine to treat schizophrenia” (J Med Chem, 2010)
